Compounds with a hit are over-represented: about 3.1% of the library has one in this group of screens.
CHO parental Ca: ATP-evoked calcium signal inhibitors, parental CHO, primary screen, counter-screen for OX1R antagonist project, cell-based, fluorescence, Fluo-8 calcium dye; parental CHO-K1, ATP-induced calcium, Fluo-8 fluorescence; inhibition, % at 5.6 µM; actives 0.63% (n = 330,000);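 active means inhibition above that plate's mean sample inhibition plus 3 SD, cut at about 26% in these data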
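Test system: parental CHO cells; detection: calcium-sensitive Fluo-8 fluorescence; evaluation: percent inhibition of calcium signal; also added: ATP as calcium-mobilizing challenge; repeats: one well per compound; control set: ATP-challenged DMSO wells low, unchallenged DMSO wells high; compound: single nominal dose of 5.6 µM per compound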
OX1R antag-1: OX1R (HCRTR1) antagonists, primary screen, fluorescence, CHO/OX1R cells, Fluo-8 calcium, orexin A | AID 434989, 2010 | actives 0.43% (n = 330,000) | inhibition, % at 5 µM | Fluo-8 calcium fluorescence;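 active means inhibition above its plate's threshold, mean inhibition of all tested compounds on the plate plus 3 SD, cut at about 37% in these data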
GPR7 antag: GPR7 receptor antagonists, primary screen, cell-based, fluorescence, single concentration. Neuropeptides B/W receptor type 1 (Homo sapiens), P48145. GPR7-expressing cells, fluorescence antagonist assay. inhibition, % at 4.4 µM. actives 1.1% (n = 290,000). AID 1861, 2009; in the data active means inhibition above about 16%, passing the limit was not always enough;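 further: cells stimulated with the agonist NPW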
Target sequence (P48145 whole entry, looked up): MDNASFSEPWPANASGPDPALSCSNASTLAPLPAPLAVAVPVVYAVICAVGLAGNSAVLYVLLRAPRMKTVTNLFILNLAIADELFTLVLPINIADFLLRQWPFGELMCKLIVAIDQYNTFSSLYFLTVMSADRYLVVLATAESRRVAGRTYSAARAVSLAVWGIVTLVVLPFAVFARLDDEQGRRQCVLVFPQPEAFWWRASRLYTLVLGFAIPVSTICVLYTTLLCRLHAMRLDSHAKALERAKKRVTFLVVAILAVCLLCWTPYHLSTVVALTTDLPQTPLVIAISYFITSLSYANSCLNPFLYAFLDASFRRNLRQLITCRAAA
GalR3 antagonist: GalR3 antagonists in HEK293 cells, primary screen, cell-based, fluorescence readout; HEK293 GalR3-CNG cAMP membrane potential fluorescence; galR3 body fused to GalR1 C-terminus; inhibition, % at 3 µM; actives 0.44% (n = 360,000); AID 651719, 2012;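 active means inhibition above the screen-wide average plus 3 SD, cut at about 13% in these data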;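 further: forskolin and galanin both at EC90 stimulate the cells; cAMP rise reported by CNG channel membrane potential dye signal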
Target sequence (O60755 1-299 limits assumed): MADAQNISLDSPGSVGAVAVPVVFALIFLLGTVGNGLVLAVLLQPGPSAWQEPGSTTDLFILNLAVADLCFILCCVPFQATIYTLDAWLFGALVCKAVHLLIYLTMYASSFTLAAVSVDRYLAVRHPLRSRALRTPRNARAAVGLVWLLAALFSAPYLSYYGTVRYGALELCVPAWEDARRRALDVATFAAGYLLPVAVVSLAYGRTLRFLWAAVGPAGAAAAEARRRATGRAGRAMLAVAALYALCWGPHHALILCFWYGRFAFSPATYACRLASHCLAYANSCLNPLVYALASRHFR
OX1R antag-2: antagonists of human orexin 1 receptor (OX1R); Orexin/Hypocretin receptor type 1 (Homo sapiens), O43613; OX1R-expressing cells, FRET antagonist read-out; inhibition, % at 6.6 µM; actives 1.8% (n = 330,000); in the data active means inhibition mostly above about 38%, no sharp cut-off; inactive means mostly below about 40%
Hits are given with their value; 0 = inactive; - = no result shown; + = active, no number.

SMILES | CHO parental Ca | OX1R antag-1 | GPR7 antag | GalR3 antagonist | OX1R antag-2
Oc1cccc(CN2CCCCC2)c1 | 0 | 0 | 0 | - | 0
CCCn1cc(SCC(=O)NCc2ccco2)c2ccccc21 | 0 | 0 | 0 | 0 | 0
COc1cccc(C(=O)c2ccncc2C(=O)O)c1OC | - | - | - | 0 | -
N#Cc1ccccc1CCN1C(=O)c2ccccc2C1=O | 0 | 0 | 0 | 0 | 0
CC1CC(C)CN(c2ccc([N+](=O)[O-])cc2-c2nn[nH]n2)C1 (stereo not given) | 0 | 0 | 0 | 0 | 0
O=C(NCC(c1ccco1)N1CCCCC1)c1ccc2c(c1)S(=O)(=O)c1ccccc1C2=O (stereo not given) | 0 | 0 | 0 | 0 | 62.6
Cc1cc(F)ccc1N1CCC(N2CCN(CCC(C)C)C(CCO)C2)CC1 (stereo not given) | 0 | 0 | 0 | 0 | 0
Cc1ccc2c(c1)C(=O)C(=O)N2CCOc1ccccc1 | 0 | 0 | 32.8 | 0 | 0
CCOC(=O)C1(C)CCN1C(=O)c1cc2ccccc2s1 (stereo not given) | - | - | - | 0 | -
Cc1cccnc1NC(=O)Nc1cccc2ccccc12 | 0 | 0 | 0 | 0 | 45
Cc1ccc(Cl)cc1N1CCN(Cc2nnnn2Cc2ccco2)CC1 | 0 | 0 | 0 | 0 | 0
COc1ccccc1CNC(=O)CCCn1nc(C)c2c(C)n(-c3ccc(C)cc3)nc2c1=O | 0 | 0 | 0 | 0 | 0
O=c1[nH]c2cc(C(F)(F)F)ccc2n1-c1cc(C(F)(F)F)ccc1O | 84 | 51 | - | 0 | 0
Cc1nn(CCc2nn[nH]n2)c2nc(-c3ccc(C4CCCCC4)cc3)cc(C(F)(F)F)c12 | 55 | 0 | 0 | 0 | 0
CC(C)(C)OC(=O)C[C@H]1C/C=C\C[C@H](CC(=O)N[C@H](CO)Cc2ccccc2)C(=O)N[C@@H](Cc2ccccc2)COC1=O | 0 | 0 | - | 0 | 0
O=C(c1ccc(NC2=NC3CS(=O)(=O)CC3S2)cc1)N(CCO)Cc1ccccc1 (stereo not given) | 0 | 0 | 0 | 0 | 0
O=C1NC(=O)/C(=C\c2ccc(Br)o2)S1 | 0 | 0 | 0 | 0 | 38
CCOC(=O)N1CCC(NC(=O)c2cc(COc3c(C)cccc3C)on2)CC1 | 0 | 0 | 0 | 0 | 0
Cc1nc(/N=C(\N)NC(=O)c2ccccc2)nc2ccccc12 | 0 | 0 | 0 | - | 72.4
Clc1ccc2c(c1)-c1nnc(Br)n1-c1ccccc1S2 | 0 | 0 | 0 | 0 | 60.4
O=c1oc2c3c4c(cc2c2c1CCC2)OCCN4CCC3 | 0 | 0 | 0 | 0 | 59
COC(=O)C(C(=O)OC)C(c1ccccc1)C(C(=O)c1ccccc1)[N+](=O)[O-] (stereo not given) | 0 | 0 | 0 | 0 | 0
CNCC[C@H](Oc1cccc2ccccc12)c1cccs1 | 0 | 0 | 37.6 | - | 0
CNS(=O)(=O)c1ccc(OC)c(-c2nnc3c4ccccc4c(C)nn23)c1 | 0 | 0 | 0 | 0 | 0
CN(Cc1cccc(Cl)c1Cl)c1ccc(S(=O)(=O)N2CCCCC2)cc1[N+](=O)[O-] | 0 | 0 | 0 | 0 | 0
SMILES | CHO parental Ca | OX1R antag-1 | GPR7 antag | GalR3 antagonist | OX1R antag-2
Cc1nc(C(=O)N(C)C)nn1-c1ccc([N+](=O)[O-])cc1 | 0 | 0 | 0 | 0 | 0
CCN(CC)S(=O)(=O)c1ccc(N2CCN(c3ccccc3OC)CC2)c(N)c1 | 61 | 0 | 0 | 0 | 0
Cc1ccc(-n2nc(C(=O)O)c(C)c(C#N)c2=O)cc1Cl | 0 | 0 | 0 | 0 | 50.8
COc1cc2c(C#CCCO)c(-c3ccc(C#N)cc3)oc(=O)c2cc1OC | 0 | 0 | - | 0 | 0
COc1ccc(OC)c(S(=O)(=O)N2CCN(c3c(C)cccc3C)CC2)c1 | 26 | 0 | 0 | - | 0
Cc1cccc(Cn2cc(SCC(=O)Nc3nccs3)c3ccccc32)c1 | 0 | 0 | 0 | - | 34
CC(=O)c1ccc(NC(=O)C(C)Sc2nnc(C3CCCCC3)o2)cc1 (stereo not given) | 0 | 0 | 0 | 0 | 0
Cc1ccc2nc3c(cc(C(=O)NCC4CCCO4)c(=N)n3C3CCCC3)c(=O)n2c1 (stereo not given) | 0 | 0 | 0 | 0 | 57.9
CC(C)=CCC[C@](C)(O[C@@H]1O[C@H](CO[C@@H]2O[C@H](CO)[C@@H](O)[C@H](O)[C@H]2O)[C@@H](O)[C@H](O)[C@H]1O)C1CC[C@]2(C)C1C(=O)CC1[C@@]3(C)CC[C@H](O[C@H]4O[C@@H](CO)[C@H](O)[C@@H](O)[C@@H]4O)C(C)(C)C3CC[C@]12C (stereo not given in full) | 0 | 0 | - | 0 | 0
Cn1nc(C(F)(F)F)c(CO)c1Sc1ccc(F)cc1 | 29.3 | 0 | 0 | 0 | 0
CC(C)CC(=O)NC(NC(=S)Nc1sc2c(c1C#N)CCCC2)C(Cl)(Cl)Cl (stereo not given) | 0 | 0 | 0 | 0 | 0
Cc1ccc(S(=O)(=O)NC(=O)Nc2ccc(N(C)C)cc2)cc1 | 0 | 0 | 0 | 0 | 51
O=S(=O)(c1ccc(N2CCC(c3ccc(Cl)cc3)=N2)cc1)N(CCO)CCO | 62 | 46 | 0 | 0 | 0
COC(=O)[C@]12C[C@H](CC(=O)NCCCCc3ccccc3)C(=O)N(CCC3=CCCCC3)C1=C[C@H](COCc1ccccc1)O[C@@H]2C | - | - | - | 0 | -
NC(=O)c1ccccc1NC(=O)/C=C/C(=O)O | 0 | 0 | 0 | 0 | 0
COc1ccc(C(=O)NCC(=O)OCCOc2ccc(Cl)cc2)cc1OC | 0 | 0 | - | 0 | 0
[O-][n+]1c(/C=C/c2ccccc2)ccc2ccccc21 | - | - | 0 | 0 | -
CN1CCN(S(=O)(=O)c2ccc(Sc3nc4ccccc4[nH]3)c3nsnc23)CC1 | 0 | 0 | 0 | 0 | 163
CCN1CCN(CCNC(=O)c2ccc3c(c2)N(Cc2ccc(F)cc2)C(=O)/C(=C/c2ccccc2)S3)CC1 | 0 | 0 | 29 | 0 | 0
Cc1cccc(OCCCCc2c(C)n[nH]c2C)c1C | 43.5 | 0 | 0 | 0 | 0
Cc1cc(C)n2nc(SCc3cccc(S(=O)(=O)N(C)C)c3)nc2n1 | 0 | 0 | 0 | 0 | 0
C=CCSc1nc(C)c(CC(=O)OCC(C)C)c(=O)[nH]1 | 0 | 0 | 0 | 0 | 0
Cc1cc(C(F)(F)F)c(C#N)c(SCC(=O)Nc2nc3ccccc3s2)n1 | 0 | 0 | 0 | 0 | 73.5
Cc1ccc(NS(=O)(=O)c2cc(C(=O)N(C)C)ccc2C)cc1C | - | - | 0 | 0 | -
O=C(NCC(c1ccco1)N1CCCCC1)c1ccc(S(=O)(=O)Nc2ccccc2)cc1 (stereo not given) | 0 | 0 | - | 0 | 0
CCCc1cc(=O)[nH]c(SCC(=O)N2c3ccccc3CC2C)n1 (stereo not given) | 0 | 0 | - | 0 | 0
COc1cc(/C=N/Nc2snc(SC)c2C#N)ccc1O | 0 | 0 | 0 | 0 | 81

Screening results from PubChem.
